For orientation: IC50 means the concentration at which inhibition is half-maximal.

The assay has as its system HeLa. In words: Antiproliferative activity against human HeLa cells assessed as inhibition of cell growth incubated for 24 hrs by MTT assay. The assay is classed as functional, cell-based. Summed up: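 Cells kept in DMEM with 10% FBS and 1% antibiotic-antimycotic at 37 °C and 5% CO2. Seeded at 8 × 10^3 cells per 100 μL and left 24 h, then exposed 24 h to 5, 10, 20, 50 or 100 μM. MTT at 0.5 mg/mL in HBSS was added for 2–4 h at 37 °C in the dark. Formazan was dissolved in DMSO, A570 was read, and IC50 was derived.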
A general note: Tetrazolium assays rely on reduction of a dye to a coloured formazan, in cell work by metabolically active cells.

For the compound `C=C(C)[C@@H](O)[C@H](O)C[C@H](C)[C@@H]1CC[C@]2(C)C3=CC[C@H]4C(C)(C)C(=O)CC[C@]4(C)[C@H]3CC[C@@]12C`, the IC50 was > 100 µM.

(Values after ChEMBL document CHEMBL6083205, “A comprehensive apoptotic assessment of niloticin in cervical cancer cells: a tirucallane-type triterpenoid from Aphanamixis polystachya (Wall.) Parker” (RSC Med Chem, 2024).)
